Screens: PubChem BioAssay, several laboratories
Thrombin inh = human alpha-thrombin inhibitors, primary screen, counter-screen for coagulation protease inhibitor project, biochemical, 1536-well, fluorogenic AMC substrate; Boc-VPR-AMC fluorogenic substrate cleavage; inhibition, % at 5 µM; 220,000 tested, 0.26% active;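 active = inhibition at or above 40%; inactive = inhibition below 40%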;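 also: 0% = enzyme with no compound and 100% = wells without enzyme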
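System: human alpha-thrombin protein; Compound dosing: one concentration per compound, 5 µM, with 0.2% DMSO; Timing: reaction at room temperature; Technique: AMC fluorescence, 355/460 nm; Controls: enzyme without compound as high, wells lacking enzyme as low.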
FXIIa inh = human FXIIa protease inhibitors, primary screen, biochemical, 1536-well | purified FXIIa, Boc-QGR-AMC fluorogenic substrate, 2 h | inhibition, % at 5 µM | 220,000 tested, 0.3% active | Coagulation factor XII (Homo sapiens), P00748 | AID 800, 2007; in the data active = inhibition above about 40%;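 also: 0% = enzyme with no compound and 100% = blank without enzyme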
STAT3 activator = IL-6 driven STAT3 reporter potentiators, primary screen, U3A cells, luciferase, luminescence, MLSCN library. IL-6 STAT3-luciferase reporter; 100% = signal with IL-6 EC80 alone. activation (% of control), % at 5.6 µM. 190,000 tested, 0.91% active. AID 871, 2007;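 active = activation above the screen-wide mean of compound activation plus 3 SD, cut at about 130% in these data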;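 also: 0% = background luminescence of wells with medium and substrate only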
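Test system: human U3A cells carrying STAT3-luciferase construct; control set: IL-6-only wells as 100% reference; timing: compound pre-incubation 1 h before IL-6, then 6 h stimulation at 37 °C; also added: IL-6 stimulus at 33 ng/mL final; evaluation: % activation versus median of IL-6-stimulated wells; detection: reporter luminescence signal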
hK5 inh = human KLK5 protease inhibitors, primary screen, biochemical, 1536-well; inhibition, % at 5 µM; recombinant hK5, fluorogenic AMC substrate cleavage; Kallikrein-5 (Homo sapiens), Q9Y337; 210,000 tested, 0.59% active;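 active = inhibition of 40% or more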;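 also: 0% = enzyme controls without compound and 100% = no-enzyme blanks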
AHR act = AHR activators, primary screen, cell-based, luminescence, luciferase reporter, human; activation, % at 5 µM; AHR-responsive luciferase reporter cells; Aryl hydrocarbon receptor (Homo sapiens), P35869; 320,000 tested, 2.5% active; AID 2796, 2010; in the data active = activation above about 47%;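 also: 0% = vehicle wells and 100% = reference agonist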
FXIa inh 1536 = human FXIa protease inhibitors, primary screen, biochemical, 1536-well | purified FXIa, Boc-Glu-Ala-Arg-AMC fluorogenic substrate | inhibition, % at 5 µM | 220,000 tested, 0.14% active | AID 798, 2007;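 active = inhibition of at least 40%; inactive = inhibition below 40%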;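 also: fluorescence of freed AMC excited at 355 nm; 0% = enzyme without compound and 100% = no enzyme blank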
Target sequence (P03951 19-387 limits assumed): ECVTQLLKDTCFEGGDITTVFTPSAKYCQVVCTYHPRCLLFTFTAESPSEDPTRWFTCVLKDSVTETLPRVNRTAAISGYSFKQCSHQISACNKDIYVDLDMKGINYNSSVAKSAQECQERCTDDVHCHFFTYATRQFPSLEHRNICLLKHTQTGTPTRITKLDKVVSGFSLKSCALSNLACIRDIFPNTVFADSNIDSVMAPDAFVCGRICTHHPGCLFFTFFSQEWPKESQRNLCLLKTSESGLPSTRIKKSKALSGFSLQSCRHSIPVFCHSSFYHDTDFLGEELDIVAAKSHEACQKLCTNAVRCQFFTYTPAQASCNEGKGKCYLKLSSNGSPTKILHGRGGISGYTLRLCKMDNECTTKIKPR
Target sequence (P03951 388-625 limits assumed): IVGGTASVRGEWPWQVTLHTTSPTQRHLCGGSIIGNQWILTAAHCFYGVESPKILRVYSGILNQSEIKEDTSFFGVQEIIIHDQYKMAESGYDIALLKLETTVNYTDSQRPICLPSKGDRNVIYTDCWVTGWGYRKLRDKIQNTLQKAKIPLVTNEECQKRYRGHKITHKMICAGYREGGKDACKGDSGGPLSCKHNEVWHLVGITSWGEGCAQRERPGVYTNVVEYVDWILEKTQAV
* hit, by the source's call; nt = not tested or not shown. Hits are enriched below; roughly 3.5% of the tested compounds scored in any of these assays.

SMILES	Thrombin inh	FXIIa inh	STAT3 activator	hK5 inh	AHR act	FXIa inh 1536
CC(=O)Nc1ccc(S(=O)(=O)NNC(=O)COc2ccc(Cl)cc2Cl)cc1	21.5	20.6	nt	20.0	5.1	43.9*
COc1cc(/C=N/NC(=O)c2ccncc2)cc(OC)c1OC	nt	nt	nt	nt	9.0	nt
Cc1cc(C)nc(NC(=O)c2cccc(Br)c2)n1	nt	nt	nt	nt	32.1	nt
CCOC(=O)C1CCCN(C(=O)c2cc(-c3ccc(C)cc3)nc3ccccc23)C1 (stereo unspecified)	-0.8	9.0	111.0	2.3	3.5	-2.8
Oc1ccccc1-c1nnc(-c2ccc(C(F)(F)F)cc2)o1	-5.3	3.6	120.8	-22.2	52.0*	-6.4
O=S(=O)(CCc1ccncc1)C1Cc2cccc3cccc1c23 (stereo unspecified)	-3.3	8.2	nt	1.4	11.0	0.3
COc1ccc(CN2CCNC(=O)C2CC(=O)NCCN2CCCCC2=O)c(F)c1 (stereo unspecified)	nt	nt	nt	nt	0.4	nt
O=C(NC1CCN(Cc2ccc(Cl)cc2Cl)CC1)c1ccccc1	nt	nt	nt	nt	4.2	nt
O=C(OCCCOC(=O)c1ccccc1O)c1ccccc1O	nt	nt	nt	nt	-0.1	nt
C/C(=N\Nc1nc2ccccc2[nH]1)c1ccc2c(c1)OCCO2	-2.4	11.3	95.0	nt	56.1*	1.0
O=C(COC(=O)c1c2ccccc2cc2ccccc12)Nc1ncc(C(F)(F)F)cc1Cl	8.0	0.5	104.9	59.4*	5.0	15.1
CCn1c(O)c(/C=C2\C=Nc3ccccc32)sc1=O	-3.0	9.2	126.1	-5.6	75.6*	1.2
CC1Cc2cc(S(=O)(=O)N3CCCCC3C)ccc2N1C(=O)C1CCC1 (stereo unspecified)	nt	nt	nt	nt	0.6	nt
COC(=O)C1=C(C)NC(=S)N(C(C)=O)C1c1ccc(OC)c(OC)c1 (stereo unspecified)	-6.2	3.2	102.9	-13.0	-2.7	-0.9
N=C(SC1CC(=O)N(c2ccc(F)cc2)C1=O)N1N=C(c2ccccc2)CC1c1ccccc1 (stereo unspecified)	-10.2	nt	107.6	-5.0	0.2	-4.5
O=c1c2cc(Br)ccc2nc(-c2ccccc2)n1O	nt	nt	nt	nt	47.6*	nt
COc1ccc(Oc2ccccc2C=O)cc1	19.6	19.7	108.9	50.6*	1.9	3.7
C=CCc1c(C)nc(C)nc1N/N=C/c1ccc(F)cc1	3.7	5.9	88.4	11.8	77.0*	-9.5
O=C(NCc1ccco1)c1c[nH]c2ccc(S(=O)(=O)N3CCOCC3)cc2c1=O	74.3*	12.2	98.9	-26.6	nt	-9.5
NC(=S)N/N=C/c1ccc(-c2cc(Cl)cc(Cl)c2)o1	2.9	1.9	85.8	1.1	16.9	7.1
CCN(CC)c1ccc(-c2sc(Nc3ccccc3)n[n+]2-c2ccc(F)cc2)cc1	nt	nt	nt	nt	63.3*	nt
O=c1[nH]c(/C=C/c2ccc(OC(F)F)cc2)nc2c1cnn2-c1ccccc1	-8.6	8.4	91.4	0.6	75.3*	1.2
Cc1ccc(C2(c3ccccc3)NC(=O)N(CC(=O)NCc3ccccc3)C2=O)cc1C (stereo unspecified)	nt	nt	nt	nt	0.3	nt
COc1cccc(C(=O)C2CN(c3ccccc3)CC2c2ccc(Cl)cc2)c1 (stereo unspecified)	1.0	6.5	95.9	2.9	-6.2	-1.5
Cc1ccc(Cl)cc1NS(=O)(=O)c1cc2[nH]c(=O)c(=O)[nH]c2cc1C	nt	nt	nt	nt	2.0	nt
SMILES	Thrombin inh	FXIIa inh	STAT3 activator	hK5 inh	AHR act	FXIa inh 1536
O=C1Cc2ccccc2C(=O)N1OCc1ccc(Cl)cc1	-7.5	3.8	132.7	-12.3	66.1*	-5.5
CC(C)(C)C(=O)/C=c1\[nH]c(=O)/c(=C\c2ccc(F)cc2)s1	-2.9	9.9	87.9	6.6	32.0	0.2
CC(C)CSc1nnc2c3ccccc3n(C)c2n1	nt	nt	nt	nt	57.4*	nt
COCCn1c(SCC(=O)N2CC(C)OC(C)C2)nc2c([nH]c3ccccc32)c1=O (stereo unspecified)	nt	nt	nt	nt	29.8	nt
Cc1nn(CC(=O)Nc2ccc(C(=O)N3CCCCC3)cc2)c(=O)c2ccccc12	-6.7	-0.1	95.0	20.0	1.3	-7.9
Cc1cccc(C)c1N1CCN(C(=O)Cn2cncn2)CC1	-3.7	5.5	99.7	-20.0	-0.2	-1.2
Cc1cc(NC(=O)c2cccc(Br)c2)n[nH]1	nt	nt	nt	nt	72.7*	nt
COc1cccc(Nc2nc(NCCO)nc(N3CCCC3)n2)c1	nt	nt	nt	nt	48.0*	nt
O=C(CSc1nc(=O)n2ccccc2n1)NC1CCCCC1	nt	nt	nt	nt	1.1	nt
CCOC(=O)c1c(C)[nH]c(C)c1C(=O)COC(=O)/C=C/c1cccc(F)c1	12.4	37.8	106.0	52.2*	2.0	8.0
Cc1nnc(N/N=C/c2ccc(-c3ccc(Br)cc3)o2)n1N	1.6	5.9	98.7	1.8	49.4*	-1.8
O=C(Nc1ccc(CN2CCCCC2)cc1)Nc1ccc(Br)cc1Cl	-0.4	-2.1	93.1	-14.5	4.7	-4.9
CC(=O)Nc1cccc(-c2csc(Nc3cc(C)ccn3)n2)c1	4.4	10.2	110.3	0.1	109.2*	2.9
O=C(/C=C/c1cccc(Cl)c1)NCc1ccncc1	8.6	17.2	92.6	47.2*	23.6	13.6
Cc1ccc(NC(=O)c2ccc(Cl)c(S(=O)(=O)NCC3CCCO3)c2)c(O)c1 (stereo unspecified)	nt	nt	nt	nt	62.0*	nt
COc1cc(C(=O)Nc2ccc(N3CCCS3(=O)=O)cc2)c([N+](=O)[O-])cc1OC	nt	nt	nt	nt	0.8	nt
C[C@H](CO)N1C[C@H](C)[C@@H](CN(C)C(=O)NC2CCCCC2)Oc2ccc(NS(C)(=O)=O)cc2C1=O	nt	nt	nt	nt	0.6	nt
Cc1cccn2cc(-c3ccc(Cl)cc3)nc12	-5.0	11.0	72.5	nt	71.1*	0.2
Cc1cccc2sc(N3CCN(C(=O)C4COc5ccccc5O4)CC3)nc12 (stereo unspecified)	nt	nt	nt	nt	-2.6	nt
CC1CCC/C(=N/Nc2nc3ccccc3s2)C1 (stereo unspecified)	-0.6	4.3	100.3	-0.3	61.5*	-2.0
C/C(=N\NC(=S)NC1CCCCC1)c1cccc(Br)c1	51.4*	-5.7	94.1	21.0	4.1	-7.8
O=C(Nc1ccc(Cl)c(Cl)c1)C1CC(=O)N(c2ccc(Br)cc2)C1 (stereo unspecified)	49.1*	19.2	104.5	28.9	-1.9	13.8
O=C(NS(=O)(=O)Oc1cccc(Cl)c1Cl)OC[C@@H]1CCCN2CCCCC12 (stereo partly specified)	-4.1	21.8	103.2	-5.1	1.0	16.3
COc1ccc(NC(=O)Nc2ccc3c(c2)OCO3)c(C)c1	nt	nt	nt	nt	67.2*	nt
